Laboratory results taken from ChEMBL document CHEMBL1148326, “Chemometric studies on the bactericidal activity of quinolones via an extended VolSurf approach” (2004).

What was measured:
Type in all cases: functional
Staphylococcus aureus = assay: Antibacterial activity was evaluated against Staphylococcus aureus
Summary of the method: (§1)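 MIC against aerobic bacteria, measured at Bayer AG, by standard agar dilution or broth microdilution per NCCLS M7-A5 guidelines. MIC taken as lowest concentration visibly inhibiting growth after in vitro incubation, read when untreated culture growth becomes visible; expressed as log 1/C.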

Enterococcus faecalis [1] = assay: Antibacterial activity evaluated against Enterococcus faecalis; summary of the method: as §1
Pseudomonas aeruginosa = assay: Antibacterial activity was evaluated against Pseudomonas aeruginosa; summary of the method: as §1
Escherichia coli = assay: Antibacterial activity was evaluated against Escherichia coli; summary of the method: as §1
Enterococcus faecalis [2] = assay: Antibacterial activity was evaluated against Enterococcus faecalis; summary of the method: as §1

SMILES	Log 1/C (Staphylococcus aureus)	Log 1/C (Enterococcus faecalis [1])	Log 1/C (Pseudomonas aeruginosa)	Log 1/C (Escherichia coli)	Log 1/C (Enterococcus faecalis [2])
O=C(O)c1cn(C2CC2)c2c(Cl)c(N3C[C@@H]4CCCN[C@@H]4C3)c(F)cc2c1=O	7.75	7.16	6.25	8.05	–
O=C(O)c1c(=O)c2cc(F)c(N3C[C@@H]4CCCN[C@@H]4C3)c3c2n2c(csc12)CS3	6.86	6.54	5.63	7.16	–
CC(C)(C)N1CCN(c2cc3c(cc2F)c(=O)c(C(=O)O)cn3C2CC2)CC1	6.19	5.89	5.29	7.1	–
O=C(O)c1cn(C2CC2)c2cc(N3C(=O)C=CC3=O)c(F)cc2c1=O	3.43	3.43	3.43	3.43	–
O=C(O)c1cn(C2CC2)c2c(Cl)c(N3C[C@H]4CCCN[C@H]4C3)c(F)cc2c1=O	6.85	6.85	5.65	7.47	–
CC(C)(C)n1cc(C(=O)O)c(=O)c2cc(F)c(N3CCNCC3)cc21	6.44	6.44	6.14	7.06	–
O=C(O)c1cn(C2CC2)c2cc(N3C[C@@H]4CCCN[C@@H]4C3)c(F)cc2c1=O	7.12	6.21	5.92	7.12	–
O=C(O)c1cn(C2CC2)c2c(F)c(N3C[C@H]4CCCN[C@H]4C3)c(F)cc2c1=O	6.84	6.53	5.63	7.45	–
O=C(O)c1cn(-c2ccc(F)cc2F)c2nc(N3C[C@@H]4CCCN[C@@H]4C3)c(F)cc2c1=O	6.59	6	5.09	7.5	–
C#CCN1CCN(c2c(F)cc3c(=O)c(C(=O)O)cn(C4CC4)c3c2Cl)CC1	6.21	5.61	5.01	6.83	–
C[C@@]12CN(c3c(F)cc4c(=O)c(C(=O)O)cn(C5C[C@@H]5F)c4c3F)C[C@@H]1CCCN2 (stereo not given in full)	7.16	–	6.25	7.46	6.86
CNn1cc(C(=O)O)c(=O)c2cc(F)c(N3CCN(C)CC3)cc21 [AMIFLOXACIN]	5.52	4.92	5.83	6.75	–
O=C(O)c1cn(C2CC2)c2cc(N3CCNCC3)c(F)cc2c1=O [CIPROFLOXACIN]	6.16	6.16	6.77	7.66	–
C[C@H]1COc2c(N3CCN(C)CC3)c(F)cc3c(=O)c(C(=O)O)cn1c23.C[C@H]1COc2c(N3CCN(C)CC3)c(F)cc3c(=O)c(C(=O)O)cn1c23.O [LEVOFLOXACIN]	6.5	6.2	6.2	7.41	–
CCn1cc(C(=O)O)c(=O)c2cc(F)c(N3CCNC(C)C3)c(F)c21 (stereo not given) [LOMEFLOXACIN]	5.85	5.24	5.85	7.07	–
COc1c(N2C[C@@H]3CCCN[C@@H]3C2)c(F)cc2c(=O)c(C(=O)O)cn(C3CC3)c12 [MOXIFLOXACIN]	7.16	–	5.64	7.46	6.55
CCn1cc(C(=O)O)c(=O)c2cc(F)c(N3CCNCC3)cc21 [NORFLOXACIN]	5.55	5.55	5.85	6.76	–
CCn1cc(C(=O)O)c(=O)c2cc(F)c(N3CCN(C)CC3)cc21 [PEFLOXACIN]	6.12	5.52	5.82	7.05	–
N[C@@H]1CN(c2c(F)cc3c(=O)c(C(=O)O)cn([C@@H]4C[C@@H]4F)c3c2Cl)CC12CC2 [SITAFLOXACIN ANHYDROUS]	7.74	7.45	6.84	8.04	–
C[C@@H]1CN(c2c(F)c(N)c3c(=O)c(C(=O)O)cn(C4CC4)c3c2F)C[C@H](C)N1 [SPARFLOXACIN]	6.8	6.2	5.59	7.42	–
